Screening data deposited in PubChem by Broad Institute.
Sampled rows, rich in hits. Any-hit rate of the full collection: about 2.6%.
miR122 inh = miR-122 Renilla sensor signal increase in Huh7, primary screen, miR-122 inhibitor project, cell-based, single point, plate reader | Huh7 miR-122 Renilla luciferase sensor, 48 h; neutral wells = 0, positive control = 100 | activation (reporter increase), % at 12.5 µM | 0.3% of 340,000 active;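 active = mean replicate activation score at least 90 and every replicate individually at or above 90; inconclusive = only one of the two criteria met; inactive = neither criterion met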;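 also: higher luciferase means less miR-122 activity so hits act as miR-122 inhibitors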
CFTR F508del cor = F508del CFTR correction, initial screen, CFBE line, single point | CFBE cells, YFP halide quenching; stimulated with forskolin plus potentiator P3; % fluorescence drop versus neutral controls | activity (quench increase), % at 7.58 µM | 0.36% of 350,000 active | AID 720511, 2013;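 active = mean added fluorescence quench of at least 8% versus neutral control, with both replicates also reaching 8%; inconclusive = only one of the mean or replicate conditions met; inactive = mean below 8% and not both replicates reaching 8%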;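 also: cells transiently co-express mutant CFTR-F508del with the halide-sensitive YFP; corrector assay measuring rescue of mutant channel to the surface after 24 h compound exposure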
DENV2 CPE rescue = inhibitors of DENV2 cytopathic effect, primary screen, cell-based, plate reader, single concentration; DENV2-infected cells, cytopathic effect rescue; 1.7% of 350,000 active; CPE inhibition, % at 9.99 µM; in the data active = CPE inhibition above about 20%, passing the limit was not always enough; inconclusive = no clear call, values can overlap the other calls; tested in BHK-21 cells
E-sel inducer = E-selectin induction in HUVECs, primary screen, imaging, HUVEC, immunofluorescence imaging, single point; 0.37% of 260,000 active; P16581; activation, % at 7.58 µM; normalized: neutral wells 0, TNF-alpha wells 100;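 active = mean E-selectin-positive cell signal at least 10% of the positive control, reached in at least 60% of replicates, without over 20% cell loss; inconclusive = no rule given, readout overlaps actives, possibly toxicity-flagged; inactive = the rest, including those meeting only one limit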
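Read-out: % PE-positive cells | Test system: HUVEC | Doses: One compound dose added by pin transfer | Buffer or medium: EGM-2 over gelatin coat | Signal: Immunofluorescence imaging | Benchmarks: TNF-alpha, DMSO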
GSIS activator = GLuc luminescence reporter in INS-1E cells, primary screen for activators of glucose-dependent secretion of insulin; activation, % at 16.6 µM; INS-1E GLuc reporter insulin secretion, 2-3 h; 0.61% of 370,000 active; AID 743287, 2014;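 active = lowest replicate activation of at least 40%, so every replicate reaches that level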
ERAP1 HTS inh = human ERAP1 aminopeptidase inhibitors, primary screen, biochemical, single point, plate reader | 0.15% of 340,000 active | recombinant ERAP1, Leu-AMC fluorescence, 60 min | inhibition, % at 10.7 µM | Endoplasmic reticulum aminopeptidase 1 (Homo sapiens), Q9NZ08;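 active = mean replicate inhibition of at least 30%, or all replicates individually reaching that 30% level; inactive = mean below 30% and not every replicate reaching it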
Target sequence (Q9NZ08 whole entry, looked up): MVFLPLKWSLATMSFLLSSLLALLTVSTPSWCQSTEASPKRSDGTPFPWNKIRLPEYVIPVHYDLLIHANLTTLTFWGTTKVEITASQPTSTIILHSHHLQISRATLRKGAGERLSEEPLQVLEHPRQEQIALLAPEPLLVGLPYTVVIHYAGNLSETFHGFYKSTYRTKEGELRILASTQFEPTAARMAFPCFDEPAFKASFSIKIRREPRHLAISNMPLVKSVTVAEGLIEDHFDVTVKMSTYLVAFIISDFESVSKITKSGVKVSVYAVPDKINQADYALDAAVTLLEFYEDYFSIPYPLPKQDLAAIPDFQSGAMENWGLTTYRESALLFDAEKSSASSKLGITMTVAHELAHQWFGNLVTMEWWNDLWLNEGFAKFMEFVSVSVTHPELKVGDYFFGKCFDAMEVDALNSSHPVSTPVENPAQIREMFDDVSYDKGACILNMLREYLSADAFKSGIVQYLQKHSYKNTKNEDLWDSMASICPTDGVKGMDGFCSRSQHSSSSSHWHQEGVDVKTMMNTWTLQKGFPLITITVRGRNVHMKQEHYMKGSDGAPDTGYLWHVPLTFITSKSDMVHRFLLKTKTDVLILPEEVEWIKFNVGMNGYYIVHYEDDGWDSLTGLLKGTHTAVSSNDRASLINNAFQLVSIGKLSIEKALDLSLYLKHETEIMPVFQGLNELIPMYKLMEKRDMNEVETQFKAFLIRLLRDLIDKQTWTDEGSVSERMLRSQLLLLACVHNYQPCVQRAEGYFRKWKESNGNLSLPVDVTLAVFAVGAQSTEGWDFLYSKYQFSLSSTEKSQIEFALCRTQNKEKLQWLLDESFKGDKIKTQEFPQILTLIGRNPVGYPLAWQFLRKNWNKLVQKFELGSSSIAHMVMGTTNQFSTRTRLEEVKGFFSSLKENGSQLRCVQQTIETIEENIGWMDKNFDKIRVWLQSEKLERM
Numbers stand for hits; i = inactive; ? = inconclusive; nt = no result given; [ ] = another dose, or the depositor's remark.

SMILES	miR122 inh	CFTR F508del cor	DENV2 CPE rescue	E-sel inducer	GSIS activator	ERAP1 HTS inh
CSc1ncccc1C(=O)Nc1ncc(C)s1	nt	i	i	i	i	i
O=C(C[C@H]1CC[C@@H]2[C@H](COC[C@H](O)CN2C(=O)c2ccccn2)O1)NC1CCC1	i	i	i	i	i	i
CC(Oc1ccccc1)C(=O)Nc1nc(-c2ccncc2)cs1 (stereo not drawn)	nt	i	i	nt	i	i
O=c1c(O)c(-c2cccs2)oc2ccc(Cl)cc12	i	53	i	nt	i	i
CC(C)c1ccc(NC2CCCN(C(=O)c3cccnc3)C2)cc1 (stereo not drawn)	i	i	i	i	75.5	i
CCOC(=O)c1c(-c2ccc(C)o2)csc1NC(=O)COC(=O)c1ccc(NC(N)=O)cc1	i	nt	nt	nt	50	nt
COc1ccc2ccccc2c1CNC(C)c1ccccc1 (stereo not drawn)	i	i	36	i	i	i
O=C(c1ccccn1)N1CC[C@@H]2[C@H]1c1cc(-c3ccc(F)cc3)ccc1N[C@@H]2CO	i	i	i	i	i	i
COc1ccc(C)cc1S(=O)(=O)Nc1cccc(C)c1	nt	i	i	nt	i	i
Cc1noc(C)c1S(=O)(=O)N(C)C[C@H]1Oc2ccc(NC(=O)Nc3ccc(C(F)(F)F)cc3)cc2CC(=O)N([C@@H](C)CO)C[C@H]1C	i	i	i	i	i	nt
O=C(Cc1ccccn1)N1CC(=O)N2[C@@H](CO)[C@@H](c3ccc(C#CC4CCCCC4)cc3)[C@@H]2C1	nt	i	i	i	i	i
C[C@H](CO)N1C[C@H](C)[C@H](CN(C)CC2CCCCC2)OCCCC[C@H](C)Oc2ccc(NC(=O)C3CCCCC3)cc2C1=O	i	i	23	i	i	i
C/C=C/c1ccc2c(c1)O[C@H](CN(C)S(=O)(=O)c1ccc(F)cc1)[C@H](C)CN([C@@H](C)CO)S2(=O)=O	i	i	i	i	i	i
CC=Cc1ccc2n(c1=O)C[C@H]1[C@H](CO)[C@@H](C(=O)NCc3ccc(F)cc3)N(Cc3cncnc3)[C@@H]21 (mixture of isomers)	nt	nt	i	i	i	i
O=C(CN1CCOCC1)N1CCCCN2[C@H](CO)[C@H](c3ccc(C#Cc4ccccc4F)cc3)[C@H]2C1	i	i	i	i	i	i
O=C(c1cccc(S(=O)(=O)N2CCCCC2)c1)N1CCN(c2ccccc2)CC1	nt	i	i	i	i	i
Cc1ccc(S(=O)(=O)NCCC(=O)Oc2ccc3ccc(=O)oc3c2)cc1	237	i	i	i	i	i
COc1ccc(NC(=O)N(C)C[C@@H]2OCCCC[C@@H](C)Oc3ccc(NC(=O)Nc4ccccc4)cc3C(=O)N([C@H](C)CO)C[C@@H]2C)cc1	i	i	38.6	i	i	i
CCOC(=O)c1ccc(S(=O)(=O)N2CCC(N3CCCCC3)CC2)cc1	i	i	32	i	i	nt
Cc1c(-c2cccc(Cl)c2)nc2ccccc2c1C(=O)NC1CC1	i	i	i	i	99	i
CN1C(=O)c2cc(NS(=O)(=O)c3cccc(F)c3)ccc2OC[C@H]2O[C@@H](CC(=O)O)CC[C@@H]21	i	i	71.2	i	i	i
Cc1ccc(S(=O)(=O)N(C)C[C@H]2Oc3ccc(NC(=O)Nc4ccc(F)cc4)cc3C(=O)N([C@H](C)CO)C[C@H]2C)cc1	i	i	i	i	i	i
C[C@H](CO)N1C[C@H](C)[C@@H](CN(C)S(=O)(=O)c2cccs2)Oc2ccc(NC(=O)Nc3ccc4c(c3)OCO4)cc2CC1=O	i	i	i	i	i	nt
COCC(=O)Nc1ccc2c(c1)C(=O)N(C)C[C@@H](OC)[C@H](C)CN(C(=O)C1CCCC1)[C@H](C)CO2	i	i	i	i	i	i
CC(=O)N1CC[C@@H]2[C@@H](CO)Nc3ccc(-c4cccc(F)c4)cc3[C@@H]21	i	i	29	i	i	i
SMILES	miR122 inh	CFTR F508del cor	DENV2 CPE rescue	E-sel inducer	GSIS activator	ERAP1 HTS inh
C1CCCCCC(=NNc2nn[nH]n2)CCCCC1	i	i	i	67	i	nt
O=C(NCC1CC1)[C@H]1[C@H](CO)[C@H]2Cn3c(ccc(-c4cccnc4)c3=O)[C@H]2N1Cc1cocn1	i	i	i	i	i	i
Cc1ccc(Nc2ncnc3ccccc23)cc1	i	i	i	nt	i	i
CCC(=O)Nc1ccc2c(c1)C(=O)N(C)C[C@H](OC)[C@H](C)CN(C(=O)CN1CCOCC1)[C@@H](C)CO2	i	i	nt	i	i	nt
CC(C)C#Cc1ccc([C@@H]2[C@H](CO)N3CCCCN(C(=O)c4ccc5c(c4)OCO5)C[C@@H]23)cc1	i	i	i	i	i	i
Cc1ccc(S(=O)(=O)Nc2cccc3c2O[C@H](CN(C)S(C)(=O)=O)[C@H](C)CN([C@H](C)CO)C3=O)cc1	i	i	i	i	i	i
CC(C)CCNC(=O)[C@H](Cc1ccccc1)N1Cc2ccccc2C1=O	i	i	i	76	nt	i
Cc1cc(OCC(O)CNC(C)c2ccccc2)ccc1C(C)C (stereo not drawn)	i	i	39	i	379	i
COc1ccc(NC(=O)N(C)C[C@@H]2Oc3ccc(N(C)C)cc3C(=O)N([C@@H](C)CO)C[C@H]2C)cc1	i	i	i	i	i	i
O=C(Nc1sc2c(c1C(=O)O)CCC2)c1ccco1	123	nt	nt	nt	i	i
CCCC#Cc1ccc2c(c1)O[C@H](CN(C)C(=O)c1ccccn1)[C@H](C)CN([C@@H](C)CO)S2(=O)=O	i	i	i	i	i	i
COCC(=O)N1CC2(C1)[C@@H](c1ccccc1)[C@@H](CO)N2C(=O)c1ccccc1	nt	i	27	i	i	i
CCC(=O)c1cn(CC(=O)Nc2cccc(C)c2)c2ccccc12	i	i	69	nt	i	i
C[C@H]1CN(C)C(=O)c2cccc(NS(C)(=O)=O)c2O[C@H]1CN(C)C	nt	nt	nt	nt	i	nt
O=C(CSc1ccc(Cl)cc1)Nc1ccc(-c2nc3ccccc3[nH]2)cc1	i	nt	nt	i	106	nt
CCOc1ccc2nc(NC(=O)CN3CCN(C)CC3)sc2c1	i	nt	nt	nt	i	nt
O=[N+]([O-])c1ccccc1S(=O)(=O)Nc1cccc(-c2ccc(N3CCOCC3)nn2)c1	i	i	i	i	i	i
CCn1nc(C)c(NC(=O)c2cnn3c(C(F)F)cc(-c4ccccc4)nc23)c1C	nt	nt	i	nt	54.9	i
